Assay outcomes deposited in PubChem BioAssay by Johns Hopkins Ion Channel Center.
MrgX1 ag: human MrgX1 receptor agonism, primary screen | MrgX1-HEK293 cells, Fluo-4 calcium fluorescence, agonist mode; hits give high values | B-score at 10 µM | AID 588627 | 310,000 tested, 0.44% active | Q96LB2;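 active = calcium response B-score plate-corrected fluorescence ratio at least 3 library SD, with starting fluorescence B-score inside 5 SD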
Target sequence (Q96LB2 whole entry, looked up): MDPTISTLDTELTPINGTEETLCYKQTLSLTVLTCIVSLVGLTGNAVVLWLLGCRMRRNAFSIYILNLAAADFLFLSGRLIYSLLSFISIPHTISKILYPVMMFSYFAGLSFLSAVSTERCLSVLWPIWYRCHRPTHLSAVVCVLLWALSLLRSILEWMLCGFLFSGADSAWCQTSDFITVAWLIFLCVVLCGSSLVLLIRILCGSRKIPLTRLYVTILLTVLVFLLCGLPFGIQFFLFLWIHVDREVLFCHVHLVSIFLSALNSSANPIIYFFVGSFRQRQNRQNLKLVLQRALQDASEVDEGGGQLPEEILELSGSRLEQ
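Material – MrgX1-expressing HEK293 cells · Input – 15,000 cells seeded per well · Dosing – compound as first of three additions · Times – overnight seeding, then 1 h dark dye loading · Measured by – kinetic Fluo-4 NW fluorescence of intracellular calcium · Read-out – B-scored fluorescence response ratio · Benchmarks – positive and negative control wells on each plate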
MrgX1 antag: human MrgX1 receptor antagonism, primary screen; MRGX1-HEK293 calcium flux, Fluo-4, BAM8-22 antagonism; hits give low values; B-score at 10 µM; 310,000 tested, 1.3% active;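 active = calcium-response B-score plate-corrected more than 3 library SD below zero, starting fluorescence within 5 deviations, no agonist response on first addition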;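 also: peak minus trough fluorescence over baseline after final BAM8-22 challenge near maximal dose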
RGS4 pot: potentiators or activators of RGS4 | HEK293 M3R/inducible RGS4, carbachol calcium flux Fluo4; hits give low values | 310,000 tested, 0.92% active | B-score at 10 µM;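 active = B-score of the integrated calcium signal more than 4 SD below the library mean, with starting fluorescence not abnormally high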;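 also: negative B-score means reduced calcium response which marks RGS4 activation or potentiation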
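System: HEK293 FlpIn-TREx cells, stable M3R, doxycycline-inducible RGS4. Timing: overnight RGS4 induction, 30 min dye load 37 °C, 20 min compound RT. Also added: carbachol, ECmax concentration. Measured by: Fluo4 fluorescence kinetic imaging of calcium. Evaluation: integrated calcium ratio converted to B score.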
MrgX1 PAM: human MrgX1 positive allosteric modulation, primary screen; Q96LB2; MrgX1-HEK293, Fluo-4 calcium flux, FDSS; hits give high values; B-score at 10 µM; 310,000 tested, 0.63% active;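 active = plate-corrected calcium response at least 3 library SD above typical, normal starting fluorescence, not activating the receptor alone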;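 also: compound read alongside a low EC10 to EC30 dose of BAM8-22 agonist; peak minus trough fluorescence over baseline measured at the second addition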
RGS4 block: inhibitors of human RGS4 | HEK293 M3R/RGS4 inducible, Fluo-4 calcium flux; hits give high values; triggered by carbachol at its EC20 | P49798 | AID 463165 | B-score at 10 µM | 310,000 tested, 0.45% active;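 active = B-score, a plate-corrected calcium signal, over three deviations above library mean, with baseline fluorescence within five deviations of library mean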;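 also: RGS4 expression induced by doxycycline in cells with stable M3 receptor; B-score is computed from the integrated fluorescence ratio over baseline after carbachol; higher B-score means a larger calcium signal and so more RGS4 inhibition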
Target sequence (P49798 whole entry, looked up): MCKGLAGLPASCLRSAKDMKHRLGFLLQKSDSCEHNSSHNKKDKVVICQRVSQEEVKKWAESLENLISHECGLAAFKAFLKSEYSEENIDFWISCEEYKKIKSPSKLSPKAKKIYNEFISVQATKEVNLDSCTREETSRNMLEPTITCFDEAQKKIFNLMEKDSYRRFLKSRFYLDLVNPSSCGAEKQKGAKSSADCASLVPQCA
MrgX1 ant reconf: human MrgX1 receptor antagonism, re-confirmation screen; shares compounds with MrgX1 antag; MrgX1-HEK293, BAM8-22 calcium flux, Fluo-4; hits give low values; 2,300 tested, 19% active; remaining BAM8-22 calcium response % of control (hits give low values), % at 10 µM;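 active = remaining agonist calcium response no higher than 100% minus 3 SD of agonist-only control wells, with starting fluorescence near control levels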;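 also: agonist BAM8-22 given at a near maximal EC90 to ECmax level; peak minus minimum fluorescence divided by baseline after agonist addition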
HEK293 Ca flux: MrgX1 antagonist counter-screen hit in parental HEK293 cells | shares compounds with MrgX1 antag | Fluo-4 calcium fluorescence, FDSS | fluorescence ratio F(max-min)/F0 at 10 µM | 4,000 tested, 2% active;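 active = duplicate-averaged calcium fluorescence ratio at least three times the standard deviation of buffer wells, a nonspecific response in parental cells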
HEK293 Ca counter: MrgX1 allosteric activator counter-screen hit in parental HEK293 cells; shares compounds with MrgX1 antag; parental HEK293 calcium flux, Fluo-4 fluorescence ratio; hits give high values; fluorescence ratio F(max-min)/F0 at 10 µM; 4,000 tested, 0.4% active;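 active = calcium fluorescence ratio, averaged over duplicates, at least 3 SD of the buffer-well ratio, meaning a nonspecific response in receptor-free cells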;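 also: untransfected parental HEK293 lacking MrgX1 used as counterscreen for MrgX1 allosteric activators; fluorescence change taken during the second addition on a kinetic imager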
HEK293 Ca cntr2: activity in parental HEK293 cells lacking MrgX1 receptor | shares compounds with MrgX1 antag | Fluo-4 calcium fluorescence (FDSS); hits give high values | fluorescence ratio F(max-min)/F0 at 10 µM | 4,000 tested, 8.7% active | AID 624115;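 active = calcium fluorescence ratio at least three times the spread of buffer wells, meaning a non-specific response in parental cells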
Each line names hits and unclear results; the compound was inactive in the other large screens (follow-up assays come after a bar, where shown). Only some compounds are listed: those with a hit (about 3.5% of all), similar ones and a draw of the others.

O=C(Nc1ccccc1C(=O)NCCCN1CCOCC1)c1cccc([N+](=O)[O-])c1	none
NC(=O)c1ccc(NC(=O)C2CCCO2)cc1 (stereo not drawn)	MrgX1 antag -5.9 | MrgX1 ant reconf inactive | HEK293 Ca flux inactive | HEK293 Ca counter inactive | HEK293 Ca cntr2 inactive
O=c1c(Cl)c(O)c2cccc3c4ccccc4n1c23	none
COc1ccccc1-c1nnc(SCC(=O)OC(C)C)o1	MrgX1 antag -6.6 | MrgX1 ant reconf inactive | HEK293 Ca flux inactive | HEK293 Ca counter inactive | HEK293 Ca cntr2 inactive
S=C(Nc1ccc(Cl)cc1Cl)Nc1ccccc1Oc1ccccc1	none
CC(=O)Nc1ccc(Nc2nc(C)c([N+](=O)[O-])c(Nc3ccc(NC(C)=O)cc3)n2)cc1	MrgX1 antag -22 | MrgX1 ant reconf 82% | HEK293 Ca flux inactive | HEK293 Ca counter inactive | HEK293 Ca cntr2 inactive
COc1ccc(C2/C(=C(\O)c3ccc4c(c3)CC(C)O4)C(=O)C(=O)N2Cc2cccnc2)c(OC)c1 (stereo not drawn)	none
CC(C)c1ccc(/C=N/NC(=O)c2cccc(Cl)c2)cc1	none
CCc1cccc(CC)c1NC(=O)CSc1nc2ccc(N3C(=O)C4C5C=CC(C5)C4C3=O)cc2s1 (stereo not drawn)	MrgX1 antag -8.16 | MrgX1 ant reconf inactive | HEK293 Ca flux inactive | HEK293 Ca counter inactive | HEK293 Ca cntr2 inactive
COC(OC)c1ccc(C#N)c(=O)[nH]1	MrgX1 antag -6.2 | MrgX1 ant reconf 83% | HEK293 Ca flux inactive | HEK293 Ca counter inactive | HEK293 Ca cntr2 inactive
O=C1c2cccc3c(N4CCCCC4)ccc(c23)C(=O)N1CCO	none
O=C(Cc1cccs1)NCc1ccc2c(c1)OCO2	MrgX1 antag -8 | MrgX1 ant reconf inactive | HEK293 Ca flux inactive | HEK293 Ca counter inactive | HEK293 Ca cntr2 inactive
COc1ccc(-n2nc(C)c3c(=O)c4c([nH]c32)CCCC4)cc1	none
CN(C)CCNC(=O)c1sc2nc(-c3ccccc3)cc(C(F)(F)F)c2c1N	MrgX1 antag -7.7 | MrgX1 ant reconf inactive | HEK293 Ca flux inactive | HEK293 Ca counter inactive | HEK293 Ca cntr2 inactive
Cn1ccs/c1=N\S(=O)(=O)c1ccc(F)cc1	MrgX1 antag -5.01 | MrgX1 ant reconf inactive | HEK293 Ca flux inactive | HEK293 Ca counter inactive | HEK293 Ca cntr2 inactive
COC(=O)c1c(NC(=O)CSc2ccccc2N)sc(C)c1C	MrgX1 antag -4.7 | MrgX1 ant reconf inactive | HEK293 Ca flux inactive | HEK293 Ca counter inactive | HEK293 Ca cntr2 inactive
Cc1cc(-c2csc3ncnc(N4CCN(C)CC4)c23)cc(C)c1C	MrgX1 antag -4.9 | MrgX1 ant reconf inactive | HEK293 Ca flux inactive | HEK293 Ca counter inactive | HEK293 Ca cntr2 inactive
CSc1cccc(NS(=O)(=O)c2ccc3c(c2)oc(=O)n3C)c1	MrgX1 antag -6.2 | MrgX1 ant reconf 76% | HEK293 Ca flux inactive | HEK293 Ca counter inactive | HEK293 Ca cntr2 inactive
Cc1ccc2cc(CN(CC3CCCO3)C(=O)c3cccs3)c(=O)[nH]c2c1 (stereo not drawn)	none
CCCNC(=O)C12CCC(C)(c3nc4cc(C)c(C)cc4nc31)C2(C)C (stereo not drawn)	none
CNC(=O)c1cc2cc(OC)ccc2oc1=O	none
Cc1ccc(Nc2nnc(SCc3cc(=O)n4ccsc4n3)s2)c(C)c1	MrgX1 antag -7 | MrgX1 ant reconf inactive | HEK293 Ca flux inactive | HEK293 Ca counter inactive | HEK293 Ca cntr2 inactive
CC(=O)NC(Cc1ccc(F)cc1)C(=O)NC1CCN(C(=O)Nc2cccc(C)c2)CC1 (stereo not drawn)	none
Cc1ccc(S(=O)(=O)Nc2cccc(-c3ccc4nncn4n3)c2)cc1	none
CC1CCCC(C)N1C(=O)COC(=O)Cc1ccc(Cl)cc1 (stereo not drawn)	none
Cc1oc2c(c1C(=O)c1ccc(Cl)cc1)C(=O)C(=O)c1ccccc1-2	none (no result: MrgX1 ag, MrgX1 antag, MrgX1 PAM)
CC1=C(C#N)CCC(=O)N1Cc1ccc(C)cc1	MrgX1 antag -7.7 | MrgX1 ant reconf inactive | HEK293 Ca flux inactive | HEK293 Ca counter inactive | HEK293 Ca cntr2 inactive
CC1=CC(=C(C#N)C#N)c2ccccc2N1C	none
Oc1cccc2c3c(oc12)CCCC3	none
O=C(Cc1ccc(Cl)cc1)Nc1ccc(N2CCCC2)cc1	MrgX1 antag -5.3 (no result: RGS4 pot, RGS4 block) | MrgX1 ant reconf inactive | HEK293 Ca flux inactive | HEK293 Ca counter inactive | HEK293 Ca cntr2 inactive
Cc1ccc(C)c(S(=O)(=O)/N=C2\C=C(NS(=O)(=O)c3ccccc3)C(=O)c3ccccc32)c1	none
COc1cc(C)c(S(=O)(=O)NC2CC(C)(C)NC(C)(C)C2)cc1C	MrgX1 antag -8.3 | MrgX1 ant reconf inactive | HEK293 Ca flux inactive | HEK293 Ca counter inactive | HEK293 Ca cntr2 inactive
CC(=O)Nc1ccc(S(=O)(=O)Nc2nc3nc(-c4ccccc4)cc(-c4ccccc4)n3n2)cc1	MrgX1 antag -6.4 | MrgX1 ant reconf 81% | HEK293 Ca flux inactive | HEK293 Ca counter inactive | HEK293 Ca cntr2 inactive
N#C/C(=C/c1ccc(N2CCCCC2)o1)C(=O)Nc1ccc2ccccc2c1	none (no result: MrgX1 ag, MrgX1 antag, MrgX1 PAM)
COC(OC)c1ccnc(-c2ccc(OC(C)=O)cc2)n1	none
CCCn1c(N2CCN(C(=O)N3CCCCC3)CC2)nc2ccccc21	MrgX1 antag -6.16 | MrgX1 ant reconf inactive | HEK293 Ca flux inactive | HEK293 Ca counter inactive | HEK293 Ca cntr2 inactive
O=C(NCc1cn2ccsc2n1)c1c(F)cccc1Cl	MrgX1 antag -5 | MrgX1 ant reconf inactive | HEK293 Ca flux inactive | HEK293 Ca counter inactive | HEK293 Ca cntr2 inactive
CS(=O)(=O)c1ncc(Cl)c(C(=O)Nc2ccc(OC(F)F)cc2)n1	MrgX1 antag -4.9 | MrgX1 ant reconf inactive | HEK293 Ca flux inactive | HEK293 Ca counter inactive | HEK293 Ca cntr2 inactive
COc1cc(C(=O)Nc2ccc3c(c2)CCCN3C(=O)c2ccco2)c([N+](=O)[O-])cc1OC	none
CN1C(=O)C2(OCCCO2)c2ccccc21	none
